Data set [1] addresses T1, Signal transducer and activator of transcription 3 (Homo sapiens, UniProt P40763). Description: Inhibition of Stat3 activity in human U251MG cells assessed as phosphorylated Stat3 level at 5 uM after 0.5 to 24 hrs by immunoblot analysis. It counts as cell-based. As to conditions: U-251. The method, boiled down: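 U251MG cells treated with 5 μM compound for 0–24 h, or with 0–5 μM for 2 h. Whole-cell lysates immunoblotted for pStat3, Stat3, GAPDH. Control was 0.025% DMSO-treated cells.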

For data set [2], the target named is Signal transducer and activator of transcription 3 (Mus musculus) (UniProt P42227). Description: Inhibition of Stat3 dimer DNA binding activity in mouse NIH3T3/vSrc nuclear extract at 5 uM preincubated for 30 mins followed by addition of radiolabeled probe hSIE for 30 mins by EMSA. Background: In EMSA bound probe runs differently from free probe, usually more slowly.
Sequence of Signal transducer and activator of transcription 3 (Mus musculus) (P42227 whole entry): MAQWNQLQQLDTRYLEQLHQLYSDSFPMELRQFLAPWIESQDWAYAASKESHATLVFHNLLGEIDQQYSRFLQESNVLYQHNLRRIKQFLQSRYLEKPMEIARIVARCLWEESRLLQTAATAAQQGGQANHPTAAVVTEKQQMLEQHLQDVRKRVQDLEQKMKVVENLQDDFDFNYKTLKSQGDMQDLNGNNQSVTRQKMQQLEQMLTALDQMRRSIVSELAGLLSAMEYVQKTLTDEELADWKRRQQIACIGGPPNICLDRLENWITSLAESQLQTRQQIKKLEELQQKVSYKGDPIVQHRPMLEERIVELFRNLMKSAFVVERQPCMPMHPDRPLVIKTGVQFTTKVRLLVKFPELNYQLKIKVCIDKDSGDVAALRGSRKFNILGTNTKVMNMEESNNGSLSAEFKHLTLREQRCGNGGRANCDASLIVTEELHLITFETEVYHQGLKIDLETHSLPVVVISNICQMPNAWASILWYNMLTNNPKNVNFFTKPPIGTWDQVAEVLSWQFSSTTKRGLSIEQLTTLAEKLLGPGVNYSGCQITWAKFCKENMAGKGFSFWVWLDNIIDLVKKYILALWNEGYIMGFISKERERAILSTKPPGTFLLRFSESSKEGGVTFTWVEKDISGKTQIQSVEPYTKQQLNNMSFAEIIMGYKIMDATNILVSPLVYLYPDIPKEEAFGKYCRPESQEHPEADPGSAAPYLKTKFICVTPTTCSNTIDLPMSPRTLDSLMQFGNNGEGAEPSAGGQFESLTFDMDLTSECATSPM

The target in data set [3] is T2, Signal transducer and activator of transcription 1 (Mus musculus) (UniProt P42225).
T2 sequence (whole entry): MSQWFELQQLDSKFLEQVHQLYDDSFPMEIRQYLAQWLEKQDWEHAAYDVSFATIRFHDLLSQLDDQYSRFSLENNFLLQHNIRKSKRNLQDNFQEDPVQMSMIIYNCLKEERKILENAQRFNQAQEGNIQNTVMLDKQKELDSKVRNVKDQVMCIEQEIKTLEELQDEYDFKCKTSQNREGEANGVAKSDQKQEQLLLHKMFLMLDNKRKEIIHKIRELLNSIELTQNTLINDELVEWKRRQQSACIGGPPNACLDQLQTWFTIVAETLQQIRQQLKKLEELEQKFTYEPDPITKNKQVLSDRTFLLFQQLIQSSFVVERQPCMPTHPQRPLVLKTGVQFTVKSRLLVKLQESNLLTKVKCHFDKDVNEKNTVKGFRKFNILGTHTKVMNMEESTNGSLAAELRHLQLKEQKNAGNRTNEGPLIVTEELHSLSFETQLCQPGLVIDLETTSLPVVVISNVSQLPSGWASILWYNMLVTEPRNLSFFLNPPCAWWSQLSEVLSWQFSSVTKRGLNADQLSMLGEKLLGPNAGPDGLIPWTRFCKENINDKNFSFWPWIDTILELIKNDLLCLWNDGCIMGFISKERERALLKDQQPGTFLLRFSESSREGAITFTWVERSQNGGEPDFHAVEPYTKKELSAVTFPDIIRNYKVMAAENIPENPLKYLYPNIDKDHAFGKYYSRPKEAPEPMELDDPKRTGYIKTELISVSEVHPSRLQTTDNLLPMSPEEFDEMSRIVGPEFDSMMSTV
The data set is described as follows: Modulation of EGF-induced Stat1 phosphorylation in mouse NIH3T3 cells expressing human EGFR at 5 uM preincubated for 3 hrs followed by stimulation with 1 ug/ml EGF for 12 mins by immunoblot analysis. It counts as cell-based. The method, boiled down:
(§1)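 Whole-cell lysates of equal total protein from NIH3T3/hEGFR fibroblasts, pretreated with or without 5 μM compound (control 0.025% DMSO) for 3 h, then stimulated with 1 μg/ml EGF for 12 min. SDS-PAGE immunoblotting for pStat1/Stat1 and pStat5/Stat5 with β-actin or GAPDH loading controls. Representative of 2–4 independent determinations.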
(In western blotting, separated proteins are transferred to a membrane and probed.)

A short description of data set [4]: Cytotoxicity against mouse NIH/3T3 cells at 5uM after 72 hrs by cyquant cells. As to conditions: nih3t3, 72 h. It counts as cell-based. An outline of the steps:
(§2)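 CyQuant proliferation assay after 72 h compound exposure of cultured cells; relative viability normalized to DMSO-treated control; IC50 values derived. Glioma lines grown in RPMI or DMEM with 10% FBS and 1% nonessential amino acids.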

Data set [5] can be described thus: Antiproliferative activity against human SF295 cells for 72 hrs by cyquant assay. The following applies: SF-295, 72 h. It counts as functional, cell-based. An outline of the steps: as §2
For data set [6], the system named is U-251. Description: Antiproliferative activity against human U251MG cells at 5 uM for 72 hrs by cyquant assay. It counts as functional. The method, boiled down:
as §2

Data set [7] concerns U-251. Description: Effect on PTP1B expression in human U251MG cells at 5 uM after 0.5 to 24 hrs by immunoblot analysis. It counts as functional, cell-based. An outline of the steps: (§3)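 U251MG cells treated with 5 μM compound for 0–24 h; whole-cell lysates of equal total protein immunoblotted. Controls were 0.025% DMSO-treated cells. Representative of 2–4 independent determinations.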

In data set [8] the test system is MDA-MB-231. The data set is described as follows: Antiproliferative activity against human MDA-MB-231 cells for 72 hrs by cyquant assay. As to conditions: MDA-MB-231, 72 h. In kind it is functional, cell-based. The method, boiled down:
as §2

The test system of data set [9] is U-251. Description: Effect on SOCS3 expression in human U251MG cells at 5 uM after 0.5 to 24 hrs by immunoblot analysis. It counts as functional, cell-based. The method, boiled down:
as §3

For data set [10], the target named is Mitogen-activated protein kinase; ERK1/ERK2 (Homo sapiens) (UniProt P27361+P28482). The data set is described as follows: Modulation of Erk1/2 phosphorylation in human U251MG cells at 5 uM after 0.5 to 24 hrs by immunoblot analysis. It counts as cell-based. As to conditions: U-251. An outline of the steps: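 U251MG glioma cells (RPMI or DMEM, 10% FBS, 1% nonessential amino acids) treated with 5 μM compound for 0–24 h; 0.025% DMSO control. Whole-cell lysates of equal total protein immunoblotted for pErk1/2, Erk1/2, pJAK2 and JAK2 with β-actin or GAPDH loading controls. Representative of 2–4 independent determinations.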
Sequence of Mitogen-activated protein kinase; ERK1/ERK2 (Homo sapiens) (P27361 whole entry, looked up): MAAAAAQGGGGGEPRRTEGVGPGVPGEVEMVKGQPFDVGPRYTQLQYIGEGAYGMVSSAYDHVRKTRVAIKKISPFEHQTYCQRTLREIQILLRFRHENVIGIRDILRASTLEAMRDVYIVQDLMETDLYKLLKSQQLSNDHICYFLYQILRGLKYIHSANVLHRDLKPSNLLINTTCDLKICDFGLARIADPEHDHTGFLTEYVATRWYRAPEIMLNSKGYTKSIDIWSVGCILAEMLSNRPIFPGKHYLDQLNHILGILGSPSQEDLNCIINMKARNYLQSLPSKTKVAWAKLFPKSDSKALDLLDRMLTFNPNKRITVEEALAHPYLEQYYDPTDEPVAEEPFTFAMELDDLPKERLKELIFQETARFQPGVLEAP
Sequence of Mitogen-activated protein kinase; ERK1/ERK2 (Homo sapiens) (P28482 whole entry, looked up): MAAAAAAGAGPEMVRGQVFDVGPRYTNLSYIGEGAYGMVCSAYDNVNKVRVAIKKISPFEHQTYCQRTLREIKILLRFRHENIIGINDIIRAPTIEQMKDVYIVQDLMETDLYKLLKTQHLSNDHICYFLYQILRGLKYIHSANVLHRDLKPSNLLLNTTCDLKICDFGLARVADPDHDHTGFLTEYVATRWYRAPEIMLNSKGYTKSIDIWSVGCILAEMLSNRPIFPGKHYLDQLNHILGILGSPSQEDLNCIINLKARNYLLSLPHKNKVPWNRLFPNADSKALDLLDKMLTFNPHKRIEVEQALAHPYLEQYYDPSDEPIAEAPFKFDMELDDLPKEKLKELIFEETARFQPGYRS

The target of data set [11] is T1, Signal transducer and activator of transcription 3. The data set is described as follows: Inhibition of Stat3 activity in human U251MG cells assessed as phosphorylated Stat3 level at 5 uM by immunoblot analysis. It counts as cell-based. The following applies: U-251, TDE = time-dependent effect.
Data set [12] has as its target T2, Signal transducer and activator of transcription 1 (Mus musculus). Description: Inhibition of Stat1 dimer DNA binding activity in EGF-stimulated mouse NIH3T3 nuclear extract expressing human EGFR at 5 uM preincubated for 30 mins followed by addition of radiolabeled probe hSIE for 30 mins by EMSA.
Data set [13] addresses Signal transducer and activator of transcription 1/ 3 (Mus musculus) (UniProt P42227+P42225). The data set is described as follows: Inhibition of Stat1:Stat3 dimer DNA binding activity in EGF-stimulated mouse NIH3T3 nuclear extract expressing human EGFR assessed as residual activity at 5 uM preincubated for 30 mins followed by addition of radiolabeled probe hSIE for 30 mins by EMSA. In kind it is cell-free.

The test system of data set [14] is NIH3T3. The data set is described as follows: Modulation of EGF-induced Stat5 phosphorylation in mouse NIH3T3 cells expressing human EGFR at 5 uM preincubated for 3 hrs followed by stimulation with 1 ug/ml EGF for 12 mins by immunoblot analysis. It counts as cell-based. The method, boiled down: as §1
Data set [15] concerns SF-295. Description: Antiproliferative activity against human SF295 cells at 5 uM for 72 hrs by cyquant assay. In kind it is functional, cell-based.
Data set [16] has as its target Signal transducer and activator of transcription 3 (Mus musculus) (UniProt P42227). The data set is described as follows: Inhibition of EGF-induced Stat3 phosphorylation in mouse NIH3T3 cells expressing human EGFR at 5 uM preincubated for 3 hrs followed by stimulation with 1 ug/ml EGF for 12 mins by immunoblot analysis. In kind it is cell-based. The method, boiled down:
(§4)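 NIH3T3/hEGFR fibroblasts pretreated with or without 5 μM compound for 3 h, then stimulated with 1 μg/ml EGF for 12 min. Whole-cell lysates of equal total protein immunoblotted for phospho and total Stat3, Stat1, Stat5, Erk1/2. Controls were 0.025% DMSO-treated cells. Representative of 2–4 independent determinations.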

The target of data set [17] is T1, Signal transducer and activator of transcription 3. Description: Inhibition of orthovandate-induced Stat3 phosphorylation in human U251MG cells at 5 uM for 3 hrs by immunoblot analysis in presence of 10 to 300 uM orthovandate. In kind it is cell-based. The following applies: U-251. The method, boiled down: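 U251MG cells treated with 5 μM compound for 3 h without or with 10–300 μM Na3VO4. Whole-cell lysates of equal total protein immunoblotted for pStat3 and Stat3. Controls were 0.025% DMSO. Representative of 2–4 determinations.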

Data set [18] addresses Signal transducer and activator of transcription 3 (Mus musculus) (UniProt P42227). Description: Inhibition of Stat3 dimer DNA binding activity in EGF-stimulated mouse NIH3T3 nuclear extract expressing human EGFR assessed as residual activity at 5 uM preincubated for 30 mins followed by addition of radiolabeled probe hSIE for 30 mins by EMSA.
In data set [19] the target is Mitogen-activated protein kinase 1 and 3 (ERK2 and ERK1) (Mus musculus) (UniProt P63085+Q63844). Description: Modulation of EGF-induced Erk1/2 phosphorylation in mouse NIH3T3 cells expressing human EGFR at 5 uM preincubated for 3 hrs followed by stimulation with 1 ug/ml EGF for 12 mins by immunoblot analysis. In kind it is cell-based. An outline of the steps:
as §4

Data set [20] has as its target T2, Signal transducer and activator of transcription 1 (Mus musculus). Description: Inhibition of Stat1 dimer DNA binding activity in EGF-stimulated mouse NIH3T3 nuclear extract expressing human EGFR assessed as residual activity at 5 uM preincubated for 30 mins followed by addition of radiolabeled probe hSIE for 30 mins by EMSA.
Data set [21] deals with MDA-MB-231. The data set is described as follows: Antiproliferative activity against human MDA-MB-231 cells at 5 uM for 72 hrs by cyquant assay. It counts as functional, cell-based.
For data set [22], the system named is NIH3T3. Description: Inhibition of Stat5 dimer DNA binding activity in EGF-stimulated mouse NIH3T3 nuclear extract expressing human EGFR at 5 uM preincubated for 30 mins followed by addition of radiolabeled probe MGFe for 30 mins by EMSA. In kind it is cell-free.
The nature of data set [23]: Antiproliferative activity against human U251MG cells for 72 hrs by cyquant assay. In kind it is functional, cell-based. As to conditions: U-251, 72 h. The method, boiled down: as §2
In data set [24] the target is RAC-alpha serine/threonine-protein kinase (Homo sapiens) (UniProt P31749). Description: Modulation of Akt phosphorylation in human U251MG cells at 5 uM after 0.5 to 24 hrs by immunoblot analysis. It counts as cell-based. As to conditions: U-251. An outline of the steps: as §3
Sequence of RAC-alpha serine/threonine-protein kinase (Homo sapiens) (P31749 whole entry): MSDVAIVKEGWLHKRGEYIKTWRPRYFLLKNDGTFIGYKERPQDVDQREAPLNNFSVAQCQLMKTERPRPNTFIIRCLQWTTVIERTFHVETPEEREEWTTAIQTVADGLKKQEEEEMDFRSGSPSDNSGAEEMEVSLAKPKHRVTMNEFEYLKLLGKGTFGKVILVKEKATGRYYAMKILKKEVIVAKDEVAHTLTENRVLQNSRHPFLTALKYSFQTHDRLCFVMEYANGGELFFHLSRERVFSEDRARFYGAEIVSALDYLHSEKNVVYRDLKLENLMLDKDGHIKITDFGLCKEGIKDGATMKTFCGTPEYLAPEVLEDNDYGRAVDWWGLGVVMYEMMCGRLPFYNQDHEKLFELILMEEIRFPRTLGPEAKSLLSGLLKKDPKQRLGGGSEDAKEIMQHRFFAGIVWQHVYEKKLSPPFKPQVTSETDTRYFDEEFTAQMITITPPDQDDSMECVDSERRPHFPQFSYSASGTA
Data set [25] is described as follows: Cytotoxicity against mouse NIH/3T3 cells after 72 hrs by cyquant cells. It counts as cell-based. As to conditions: NIH3T3, 72 h. An outline of the steps:
as §2

Data set [26] is described as follows: Antiproliferative activity against human U373MG cells for 72 hrs by cyquant assay. In kind it is functional, cell-based, U-373MG ATCC. The following applies: U373 MG. The method, boiled down: as §2
In data set [27] the test system is MCF7. The data set is described as follows: Antiproliferative activity against human MCF7 cells for 72 hrs by cyquant assay. It counts as functional, cell-based. The following applies: MCF7, 72 h. The method, boiled down: as §2
The target of data set [28] is T1, Signal transducer and activator of transcription 3. The data set is described as follows: Binding affinity to Stat3 (unknown origin) by NMR analysis.

Calls of active or inactive are those of the source. The rule behind the calls is not given here.

In general, IC50 refers to the concentration that inhibits the measured activity by half. A high value points to weaker potency.

T1 sequence (P40763 whole entry): as the sequence (P42227 whole entry) above, with D760E counted along it
Sequence of Mitogen-activated protein kinase 1 and 3 (ERK2 and ERK1) (Mus musculus) (P63085 whole entry, looked up): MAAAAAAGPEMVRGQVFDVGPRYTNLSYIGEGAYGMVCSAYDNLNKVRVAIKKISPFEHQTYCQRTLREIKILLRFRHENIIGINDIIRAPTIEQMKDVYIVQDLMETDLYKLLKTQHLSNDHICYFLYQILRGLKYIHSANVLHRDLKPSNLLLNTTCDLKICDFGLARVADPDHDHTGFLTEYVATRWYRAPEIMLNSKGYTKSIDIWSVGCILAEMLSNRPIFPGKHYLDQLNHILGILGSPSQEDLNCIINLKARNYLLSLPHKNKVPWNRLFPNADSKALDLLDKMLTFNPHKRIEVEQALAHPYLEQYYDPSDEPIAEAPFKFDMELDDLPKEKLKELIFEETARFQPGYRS
Sequence of Mitogen-activated protein kinase 1 and 3 (ERK2 and ERK1) (Mus musculus) (Q63844 whole entry, looked up): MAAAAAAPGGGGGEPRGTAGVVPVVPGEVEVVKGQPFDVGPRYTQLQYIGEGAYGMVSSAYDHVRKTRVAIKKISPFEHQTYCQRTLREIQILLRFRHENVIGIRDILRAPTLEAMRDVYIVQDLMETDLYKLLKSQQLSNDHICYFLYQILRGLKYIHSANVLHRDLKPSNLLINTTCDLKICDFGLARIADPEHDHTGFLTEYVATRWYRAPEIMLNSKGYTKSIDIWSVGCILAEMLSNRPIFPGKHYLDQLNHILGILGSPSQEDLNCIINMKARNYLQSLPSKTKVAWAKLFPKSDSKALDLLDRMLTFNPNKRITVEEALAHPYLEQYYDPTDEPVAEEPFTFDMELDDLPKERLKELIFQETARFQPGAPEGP

Regarding `CCC(C)C(=O)OCC1=C2/C(=C\[C@@]3(C)CC[C@](O)(O3)[C@H](C)C[C@@H]2O)OC1=O` (some centres not stated), the inhibition entry in [1] and in data set [2] was “Active” each time.
For the compound `C/C=C(/C)C(=O)O[C@H]1C[C@@H](C)[C@]2(O)CC[C@](C)(/C=C3/OC(=O)C(COC(C)=O)=C31)O2`, the inhibition result in data set [3], in data set [12], in [14], in [19] and in data set [22] was “inactive” in each case. Also, the Activity result in data set [4] was “Toxic”; in [13], 61%; in data set [18], 47%; in data set [20], 60%. Also, the IC50 was found to be 8.6 µM in [5]; 7.4 µM in [8]; 3.3 µM in data set [23]; 11.8 µM in data set [25]; 10.4 µM in data set [26]. Besides, the inhibition result in [6], in data set [15], in data set [16], in [17], in data set [21] and in [2] was “Active” each time. For the same compound, the result in data set [7], in [9], in [10] and in [24] was inactive. For the same compound, in data set [11], the inhibition result was “tde”.
In the case of `C=C(C)C(=O)O[C@H]1C[C@@H](C)[C@]2(O)CC[C@](C)(/C=C3/OC(=O)C(COC(C)=O)=C31)O2`, the Activity entry is “Toxic” in data set [4] and “Dose-dependent effect” in data set [28]. Further, the IC50 is 7.7 µM in data set [27]; 9.1 µM in [5]; 5.2 µM in data set [8]; 2.6 µM in data set [23]; 7.1 µM in [25]; 8.3 µM in data set [26]. The inhibition result in data set [6], in data set [15], in [21] and in data set [2] was “Active” in each case. In [11], the inhibition entry was “tde”. Besides, the inhibition entry in data set [12] and in [22] was “inactive” in each case.

These data come from ChEMBL document CHEMBL3627612, “Hirsutinolide Series Inhibit Stat3 Activity, Alter GCN1, MAP1B, Hsp105, G6PD, Vimentin, TrxR1, and Importin α-2 Expression, and Induce Antitumor Effects against Human Glioma” (J Med Chem, 2015).
